According to ChEMBL document CHEMBL3244123, “Isoquinolines. 5. Synthesis and antiarrhythmic activity of benzylisoquinoline derivatives” (J Med Chem, 1977):
Active and inactive are the calls of the source. The calls are words filed in the database; no cut-off is given here.

Key:
Mus musculus [1] = experiment: Toxicity in Swiss albino mouse assessed as loss of righting reflex at 100 mg/kg, sc measured up to 20 mins; type: organism-based; set-up: dose 100 mg/kg, route subcutaneous; conditions: in vivo
How it was run: (§1)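 Female Swiss albino mice, ten per dose, were given drug in 0.9% saline sc and watched for 20 min before chloroform challenge. Ataxia, convulsions, loss of righting reflex and death were each reported as number of animals affected of ten.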

Mus musculus [2] = experiment: Toxicity in Swiss albino mouse assessed as mortality at 100 mg/kg, sc measured up to 20 mins; type: organism-based; set-up: dose 100 mg/kg, route subcutaneous; conditions: in vivo; how it was run: as §1
Mus musculus [3] = experiment: Toxicity in Swiss albino mouse assessed as convulsions at 100 mg/kg, sc measured up to 20 mins; type: organism-based; set-up: dose 100 mg/kg, route subcutaneous; conditions: in vivo; how it was run: as §1
Mus musculus [4] = experiment: Toxicity in Swiss albino mouse assessed as loss of righting reflex at 138 mg/kg, sc measured up to 20 mins; type: organism-based; set-up: dose 138 mg/kg, route subcutaneous; conditions: in vivo; how it was run: as §1
Mus musculus [5] = experiment: Toxicity in Swiss albino mouse assessed as convulsions at 138 mg/kg, sc measured up to 20 mins; type: organism-based; set-up: dose 138 mg/kg, route subcutaneous; conditions: in vivo; how it was run: as §1
Mus musculus [6] = experiment: Antiarrhythmic activity in sc dosed Swiss albino mouse assessed as protection against chloroform-induced ventricular fibrillation compound administered 20 mins prior to challenge; type: functional; conditions: Heart
How it was run: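 Female Swiss albino mice, ten per dose, given drug sc in 0.9% saline; screen at 100 mg/kg (raised to 200 mg/kg if neither protection nor toxicity), observed 20 min for toxicity, then exposed to chloroform vapour; absence of ventricular fibrillation counted as protection. Full tests used three log-spaced doses; ED50 with 95% Fieller limits by Berkson minimum logit χ² analysis.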

Mus musculus [7] = experiment: Toxicity in Swiss albino mouse assessed as mortality at 138 mg/kg, sc measured up to 20 mins; type: organism-based; set-up: dose 138 mg/kg, route subcutaneous; conditions: in vivo; how it was run: as §1
Mus musculus [8] = experiment: Toxicity in Swiss albino mouse assessed as ataxia at 138 mg/kg, sc measured up to 20 mins; type: organism-based; set-up: dose 138 mg/kg, route subcutaneous; conditions: in vivo; how it was run: as §1
Mus musculus [9] = experiment: Toxicity in Swiss albino mouse assessed as mortality at 200 mg/kg, sc measured up to 20 mins; type: organism-based; set-up: dose 200 mg/kg, route subcutaneous; conditions: in vivo; how it was run: as §1
Mus musculus [10] = experiment: Toxicity in Swiss albino mouse assessed as ataxia at 200 mg/kg, sc measured up to 20 mins; type: organism-based; set-up: dose 200 mg/kg, route subcutaneous; conditions: in vivo; how it was run: as §1
Mus musculus [11] = experiment: Toxicity in Swiss albino mouse assessed as convulsions at 200 mg/kg, sc measured up to 20 mins; type: organism-based; set-up: dose 200 mg/kg, route subcutaneous; conditions: in vivo; how it was run: as §1
Mus musculus [12] = experiment: Toxicity in Swiss albino mouse assessed as loss of righting reflex at 200 mg/kg, sc measured up to 20 mins; type: organism-based; set-up: dose 200 mg/kg, route subcutaneous; conditions: in vivo; how it was run: as §1
Mus musculus [13] = experiment: Antiarrhythmic activity in Swiss albino mouse assessed as protection against chloroform-induced ventricular fibrillation at 200 mg/kg, sc administered 20 mins prior to challenge; type: functional, organism-based; set-up: dose 200 mg/kg; conditions: Heart
How it was run: (§2)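 Female Swiss albino mice, groups of ten, received drug in 0.9% saline sc at 100 mg/kg; dose raised to 200 mg/kg when neither protection nor toxicity appeared. After 20 min, mice were exposed to chloroform vapour. Absence of ventricular fibrillation counted as protection, reported as number protected of ten.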

Mus musculus [14] = experiment: Toxicity in Swiss albino mouse assessed as ataxia at 100 mg/kg, sc measured up to 20 mins; type: organism-based; set-up: dose 100 mg/kg, route subcutaneous; conditions: in vivo; how it was run: as §1
Mus musculus [15] = experiment: Antiarrhythmic activity in Swiss albino mouse assessed as protection against chloroform-induced ventricular fibrillation at 100 mg/kg, sc administered 20 mins prior to challenge; type: functional, organism-based; set-up: dose 100 mg/kg; conditions: Heart; how it was run: as §2
Mus musculus [16] = experiment: Toxicity in Swiss albino mouse assessed as loss of righting reflex at 47 mg/kg, sc measured up to 20 mins; type: organism-based; set-up: dose 47 mg/kg, route subcutaneous; conditions: in vivo; how it was run: as §1
Mus musculus [17] = experiment: Antiarrhythmic activity in Swiss albino mouse assessed as protection against chloroform-induced ventricular fibrillation at 47 mg/kg, sc administered 20 mins prior to challenge; type: functional, organism-based; set-up: dose 47 mg/kg; conditions: Heart
How it was run: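 Female Swiss albino mice, ten per dose, received drug in 0.9% saline sc at one of three log-spaced doses. After 20 min, mice were exposed to chloroform vapour. Mice without ventricular fibrillation were scored protected, reported as number protected of ten.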

Mus musculus [18] = experiment: Toxicity in Swiss albino mouse assessed as ataxia at 47 mg/kg, sc measured up to 20 mins; type: organism-based; set-up: dose 47 mg/kg, route subcutaneous; conditions: in vivo; how it was run: as §1
Canis familiaris [19] = experiment: Antiarrhythmic activity in beagle dog myocardial infarction model assessed as mean arterial blood pressure at 0.5 mg/kg/min, iv administered as infusion (reference value: 80 to 115 mmHg)
Canis familiaris [20] = experiment: Antiarrhythmic activity in beagle dog myocardial infarction model assessed as ventricular rate at 0.5 mg/kg/min, iv administered as infusion (reference value: 126 to 221 bpm); type: functional, Canis lupus familiaris, Heart
How it was run: (§3)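 Drug infused iv via a fore limb vein at 0.5 mg/kg/min (as base, in 0.9% saline, pH 6–7) until clearing (ventricular ectopic activity ≤5% for a consecutive 5 min); EKG and vital signs monitored during and after infusion.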

Canis familiaris [21] = experiment: Toxicity in beagle dog myocardial infarction model assessed as convulsions compound administered iv as infusion; type: organism-based, Canis lupus familiaris; conditions: in vivo; how it was run: as §3
Canis familiaris [22] = experiment: Toxicity in beagle dog myocardial infarction model assessed as head tremors compound administered iv as infusion; type: organism-based, Canis lupus familiaris; conditions: in vivo; how it was run: as §3
Canis familiaris [23] = experiment: Antiarrhythmic activity in beagle dog myocardial infarction model assessed as ventricular ectopic beats at 0.5 mg/kg/min, iv administered as infusion (reference value: 84 to 98 %); type: functional, Canis lupus familiaris, Heart; how it was run: as §3
Canis familiaris [24] = experiment: Antiarrhythmic activity in beagle dog myocardial infarction model assessed as concentration required for reduction in ventricular ectopic activity to 5% or less for a consecutive 5 min compound administered iv as infusion; type: functional, Canis lupus familiaris, Heart; how it was run: as §3

Structure (SMILES) | Activity (Mus musculus [1]) | Activity (Mus musculus [2]) | Activity (Mus musculus [3]) | Activity (Mus musculus [14]) | also measured
CCNCC(=O)Nc1cc(OC)c(OC)cc1Cc1nccc2cc(OC)c(OC)cc12 | Non-toxic | Non-toxic | Non-toxic |  | 
CCN(CC)CC(=O)Nc1c(CC2c3ccccc3CCN2C)ccc(OC)c1OC.Cl (centres undefined) |  |  |  |  | Activity (Mus musculus [4]): Non-toxic; Activity (Mus musculus [5]): Non-toxic; ED50 (Mus musculus [6]): 147 mg/kg; Activity (Mus musculus [7]): Non-toxic; Activity (Mus musculus [8]): Non-toxic
CCN(CC)CC(=O)Nc1cc(OC)ccc1C.Cl |  |  |  |  | Activity (Mus musculus [9]): Non-toxic; Activity (Mus musculus [10]): Non-toxic; Activity (Mus musculus [11]): Non-toxic; Activity (Mus musculus [12]): Non-toxic
CCN(CC)CC(=O)Nc1cc(OC)ccc1Cc1nccc2ccccc12 | Non-toxic | Non-toxic | Non-toxic | Non-toxic | Activity (Mus musculus [9]): Non-toxic; Activity (Mus musculus [10]): Non-toxic; Activity (Mus musculus [11]): Non-toxic; Activity (Mus musculus [13]): inactive; Activity (Mus musculus [12]): Non-toxic; Activity (Mus musculus [15]): inactive
COc1ccc(CC2c3cc(OC)c(OC)cc3CCN2C)cc1OC (racemic) [LAUDANOSINE] | Non-toxic | Toxic | Toxic | Toxic | Activity (Mus musculus [16]): Non-toxic; Activity (Mus musculus [17]): inactive; Activity (Mus musculus [18]): Non-toxic; Activity (Mus musculus [15]): inactive
CCN(CC)CC(=O)Nc1c(Cc2nccc3ccccc23)ccc(OC)c1OC | Non-toxic | Non-toxic | Non-toxic | Non-toxic | Activity (Canis familiaris [19]): 90%; Activity (Canis familiaris [20]): 135%; Activity (Canis familiaris [21]): 15.75 mg/kg; Activity (Canis familiaris [22]): 6.25 mg/kg; Activity (Canis familiaris [23]): 0%; Activity (Canis familiaris [24]): 46.5 mg/kg
CCN(CC)CC(=O)Nc1cc(OC)c(OC)cc1Cc1nccc2cc(OC)c(OC)cc12 | Non-toxic | Non-toxic | Non-toxic | Non-toxic | 
CCN(CC)CC(=O)Nc1cc(OC)c(OC)cc1C.Cl | Non-toxic | Non-toxic | Non-toxic | Non-toxic | Activity (Mus musculus [9]): Non-toxic; Activity (Mus musculus [10]): Non-toxic; Activity (Mus musculus [11]): Non-toxic; Activity (Mus musculus [12]): Non-toxic; Activity (Mus musculus [15]): inactive
CCNCC(=O)Nc1c(Cc2nccc3ccccc23)ccc(OC)c1OC | Non-toxic | Non-toxic | Non-toxic | Non-toxic | Activity (Canis familiaris [19]): 85%; Activity (Canis familiaris [23]): 0%; Activity (Canis familiaris [24]): 10 mg/kg
COc1ccc(Cc2nccc3ccccc23)c(NC(=O)C(C)N)c1OC (centres undefined) | Non-toxic | Non-toxic | Non-toxic | Non-toxic | 
CCN(CC)CC(=O)Nc1c(C)cccc1C [LIDOCAINE] | Toxic | Non-toxic | Toxic | Toxic | Activity (Mus musculus [15]): Active
CCN(CC)CC(=O)Nc1cc(OC)c(OC)cc1Cc1nccc2ccccc12 | Non-toxic | Non-toxic | Non-toxic |  | 
COc1ccc(Cc2nccc3cc(OC)c(OC)cc23)cc1OC [PAPAVERINE] | Non-toxic | Non-toxic | Non-toxic |  | 
COc1ccc(Cc2nccc3ccccc23)c(NC(=O)CN)c1OC | Non-toxic | Non-toxic | Non-toxic | Non-toxic | 
